Source: article PMC6272120 (Cancer Science, 2018)
Values belong to the compound of their own block, whether it stands above or below them.

Key:
[1] = test system: 786‐O and ACHN cells; experiment: Wound healing and transwell migration assay; type: cell-based, human
How it was run: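 Transwell, 8-μm pores: 1 × 10⁴ cells (migration) or 2 × 10⁴ on Matrigel (invasion) in serum-free medium with treatment above complete medium at matching concentration, 24 h. Cells fixed 4% paraformaldehyde, stained .1% crystal violet, counted in 4 random fields. Mean ± SD, 3 experiments.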

[2] = test system: E‐cadherin, N‐cadherin, vimentin in 786‐O and ACHN cells; experiment: Western blot of EMT‐related proteins; type: cell-based, human
[3] = test system: 786‐O cells; experiment: Cell viability assay; type: cell-based; details: Homo sapiens
How it was run: (§1)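 Cells in RPMI-1640 with 10% FBS, seeded 5 × 10³/well, left overnight. Medium then replaced with test compound at 0, 10, 20, 40, 60, 80 and 100 μmol/L for 24 or 48 h. CCK8 added for 4 h at 37°C; OD read at 490 nm. Mean ± SD of 3 independent experiments.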

[4] = test system: ACHN cells; experiment: Cell viability assay; type: cell-based; details: Homo sapiens
How it was run: as §1

[5] = test system: HK‐2 normal renal tubular epithelial cells; experiment: Cell viability assay; type: cell-based, human; details: HK‐2, low doses of TQ (less than 60 μmol/L)
[6] = test system: 786‐O and ACHN cells; experiment: Transwell invasion assay; type: cell-based, human; details: 0, 20, 40, 60 μmol/L TQ
[7] = test system: LC3 in 786‐O and ACHN cells; experiment: Autophagy detection; type: cell-based, human
How it was run: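 786-O and ACHN cells pretreated 4 h with AMPK inhibitor (50 μmol/L), then 40 μmol/L test compound 24 h. RIPA lysis with protease/phosphatase inhibitors and PMSF on ice; BCA-normalised; 10%-15% SDS-PAGE, PVDF, 10% milk block 2 h RT; anti-LC3-I/II overnight 4°C, secondary 1 h; ECL detection. Mean ± SD of 3 independent experiments.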

[8] = test system: AMPK/mTOR signaling pathway in 786‐O and ACHN cells; experiment: Western blot of AMPK/mTOR signaling pathway; type: cell-based, human; details: 0, 20, 40, 60 μmol/L TQ, 24 hours
How it was run: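 786-O and ACHN cells exposed 24 h to test compound at 0, 20, 40, 60 μmol/L. RIPA lysis with protease/phosphatase inhibitors and PMSF; BCA-normalised; 10%-15% SDS-PAGE, PVDF, 10% milk block. Probed overnight at 4°C for AMPK, p-AMPK (Thr172), mTOR, p-mTOR (Ser2448), p-S6K (Thr389), LC3; secondary 1 h; ECL. Mean ± SD, 3 independent experiments.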

[9] = test system: 786‐O xenograft tumors; experiment: Subcutaneous 786‐O xenograft tumor model; type: in vivo, nude mice
How it was run: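 Male nude mice, 5 weeks old, 19-22 g, given 1 × 10⁶ 786-O cells s.c. with Matrigel in the right flank. At 100-150 mm³, randomised 5 per group: intraperitoneal DMSO or test compound 20 mg/kg every 3 days. Volume ((length × width²) × .5) and body weight recorded every 3 days. Tumours excised and weighed after 30 days. Mean ± SD.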

[10] = test system: lung metastasis of 786‐O cells; experiment: Metastatic tumor model, luciferase‐tagged 786‐O cells via tail veins; type: in vivo, nude mice; details: vs control
How it was run: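 Male nude mice, 5 weeks old, 19-22 g, received luciferase-tagged 786-O cells by tail vein, then two groups. Dosing was intraperitoneal DMSO (control) or test compound 20 mg/kg every 3 days. At day 30: D-luciferin 150 mg/kg i.p., 10 min wait, chloral hydrate anaesthesia, then bioluminescence imaging. Lung tumours harvested and H&E-stained.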

[11] = test system: RCC cells; experiment: Comparison of TQ with everolimus; type: cell-based, human; details: Figure S3
[12] = 3‐MA 5 mmol/L with TQ 40 μmol/L
[13] = TQ 20 mg/kg intraperitoneal every 3 days, 30 days
[14] = compound C 50 μmol/L pretreatment 4 hours, then TQ 40 μmol/L 24 hours

Compound: Cn1cnc(N)c2ncnc1-2 [3‐MA, 3‐methyladenine]
- effect on anti‐migratory ability of TQ [1, 12]: remarkably attenuated
- effect on TQ‐induced MET [2, 12]: abate TQ‐induced MET

- IC50 ([4]; 24 h, read-out: IC50 value, inhibition on cell growth): 72 µM
Compound: CC1=CC(=O)C(C(C)C)=CC1=O [TQ, 2‐methyl‐5‐isopropyl‐1,4‐benzoquinone]
- IC50 ([3]; 786-0, 24 h, read-out: IC50 value, inhibition on cell growth): 55 µM
- inhibition at 40 µM ([3]; 786-0, read-out: inhibitory rate of cell proliferation): < 20%
- inhibition at 40 µM ([4]; read-out: inhibitory rate of cell proliferation): < 20%
- effect on cell growth of normal cells [5]: no significant decrease in cell growth
- cancer cell migration ([1]; wound healing 40 μmol/L, transwell 0, 20, 40, 60 μmol/L, 24 hours): attenuated cancer cell migration in a time‐dependent and concentration‐dependent manner
- number of invaded cells [6]: number of invaded cells decreased with the increase of TQ concentration
- expression of EMT markers ([2]; different concentrations for 24 hours or 40 μmol/L for different times): upregulated epithelial markers (E‐cadherin), while downregulating mesenchymal markers (N‐cadherin, vimentin)
- LC3 puncta (autophagosomes and autolysosomes) ([7]; 40 μmol/L TQ, 24 hours, vs control group): number of both yellow and red puncta increased dramatically
- LC3‐II expression ([7]; western blot, different concentrations of TQ): upregulate LC3‐II in a concentration‐dependent manner
- expression of p‐AMPK [8]: elevated
- expressions of p‐mTOR and p‐S6K [8]: reduced
- tumor growth / tumor weight vs control [9, 13]: TQ inhibited RCC cell growth in vivo
- expression of E‐cadherin and N‐cadherin in xenograft tumors ([9]; immunohistochemistry and western blot, TQ 20 mg/kg): increased expression of E‐cadherin and decreased expression of N‐cadherin
- lung metastasis (bioluminescence) [10, 13]: significantly inhibited lung metastasis
- number of metastatic nodules in the lungs (H&E) ([10]; TQ 20 mg/kg): significant decrease in the number of metastatic nodules

Compound: c1cc(-c2cnn3cc(-c4ccc(OCCN5CCCCC5)cc4)cnc23)ccn1 [compound C]
- effect on TQ anti‐migratory and anti‐invasive effects (transwell) [1, 14]: attenuated the migratory and invasive capacities of autophagy induced by TQ
- effect on TQ‐induced MET [2, 14]: weakened TQ‐induced MET
- effect on TQ‐induced LC3 [7, 14]: effects of TQ on LC3 could be receded

Compound: CO[C@H]1C[C@@H]2CC[C@@H](C)[C@@](O)(O2)C(=O)C(=O)N2CCCC[C@H]2C(=O)O[C@H]([C@H](C)C[C@@H]2CC[C@@H](OCCO)[C@H](OC)C2)CC(=O)[C@H](C)/C=C(\C)[C@@H](O)[C@@H](OC)C(=O)[C@H](C)C[C@H](C)/C=C/C=C/C=C/1C [everolimus]
- inhibiting migration and invasion, inducing autophagy and MET, compared with TQ [11]: significantly more potent than TQ
